According to ChEMBL document CHEMBL1125832, “Synthesis and dopaminergic activity of 3-substituted 1-(aminomethyl)-3,4-dihydro-5,6-dihydroxy-1H-2-benzopyrans: characterization of an auxiliary binding region in the D1 receptor” (J Med Chem, 1991):

How the values were obtained:
Assay type in all cases: functional
Rattus norvegicus [1] = assay: Rat rotation experiments were conducted to evaluate rational behavior of the rats by administering at a dose of 20.0 umol/Kg subcutaneously
Procedure, shortened: (§1)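 Rats with unilateral 6-hydroxydopamine lesions of the nigrostriatal bundle. Compound given subcutaneously or orally at the stated dose. Net contralateral rotations counted over 2 h after dosing and reported as mean ± SEM; negative values indicate ipsilateral turning.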

Rattus norvegicus [2] = assay: Rat rotation experiments were conducted to evaluate rational behavior of the rats by administering at a dose of 0.2 umol/kg subcutaneously; procedure, shortened: as §1
Rattus norvegicus [3] = assay: (§2) Rat rotation experiments were conducted to evaluate rational behavior of the rats by administering at a dose of […] oral
Rattus norvegicus [4] = assay: as §2; remark: listed apart in the source
Rattus norvegicus [5] = assay: (§3) Rat rotation experiments were conducted to evaluate rational behavior of the rats by administering at a dose of […] subcutaneously
Rattus norvegicus [6] = assay: as §2; remark: listed apart in the source
Rattus norvegicus [7] = assay: as §3; remark: listed apart in the source
Rattus norvegicus [8] = assay: Rat rotation experiments were conducted to evaluate rational behavior of the rats by administering at a dose of 20 umol/kg oral; procedure, shortened: as §1
Rattus norvegicus [9] = assay: Rat rotation experiments were conducted to evaluate rational behavior of the rats by administering at a dose of 0.41 umol/Kg subcutaneously; procedure, shortened: as §1
Rattus norvegicus [10] = assay: Rat rotation experiments were conducted to evaluate rational behavior of the rats by administering at a dose of 4.1 umol/kg subcutaneously; procedure, shortened: as §1
Rattus norvegicus [11] = assay: Rat rotation experiments were conducted to evaluate rational behavior of the rats by administering at a dose of 40 umol/kg oral; procedure, shortened: as §1

NC[C@H]1O[C@@H](c2ccccc2)Cc2c1ccc(O)c2O
Activity (Rattus norvegicus [1]): -24

NC[C@@H]1O[C@H](c2ccccc2)Cc2c1ccc(O)c2O
Activity (Rattus norvegicus [2]): 348

CC(C)(C)C1Cc2c(ccc(O)c2O)[C@H](CN)O1 (stereo partly specified)
Activity (Rattus norvegicus [3]): 689 | Activity (Rattus norvegicus [4]): 176 | Activity (Rattus norvegicus [5]): 661 | Activity (Rattus norvegicus [6]): 932

C=CCNC[C@@H]1OC(C2CCCCC2)Cc2c1ccc(O)c2O (stereo partly specified)
Activity (Rattus norvegicus [7]): 1056

NC[C@@H]1OC(c2ccccc2)Cc2c1ccc(O)c2O (stereo partly specified)
Activity (Rattus norvegicus [8]): 326 | Activity (Rattus norvegicus [9]): 192 | Activity (Rattus norvegicus [10]): 1554 | Activity (Rattus norvegicus [11]): 1066
